Measured values reported in ChEMBL document CHEMBL1152856, “Design, synthesis and molecular modeling study of acylated 1,2,4-triazole-3-acetates with potential anti-inflammatory activity” (Eur J Med Chem, 2009).

How the values were obtained:
Rattus norvegicus [1] = assay: Antiinflammatory activity in albino rat assessed as inhibition of carrageenan-induced paw edema at 5 mg/kg, po administered 30 mins before carrageenan challenge measured after 1 hr; type: functional
In short: (§1)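 Rats dosed orally with compound suspended in 0.5% carboxymethyl cellulose; controls got CMC vehicle. 30 min later, 0.1 mL freshly prepared 1% carrageenan in normal saline injected subplantar into right hind paw. Paw thickness measured at 60, 120 and 180 min after dosing. Result given as % inhibition of edema ± S.E.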

Rattus norvegicus [2] = assay: Antiinflammatory activity in albino rat assessed as inhibition of carrageenan-induced paw edema at 5 mg/kg, po administered 30 mins before carrageenan challenge measured after 2 hrs; type: functional; in short: as §1
Rattus norvegicus [3] = assay: Antiinflammatory activity in albino rat assessed as inhibition of carrageenan-induced paw edema at 5 mg/kg, po administered 30 mins before carrageenan challenge measured after 3 hrs; type: functional; in short: as §1
Rattus norvegicus [4] = assay: Gastrointestinal toxicity in albino rat assessed as ulcer index at 10 mg/kg, po after 6 hrs; type: organism-based; set-up: dose 10 mg/kg, route oral; conditions: in vivo
In short: (§2)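 Oral dosing by stomach tube with suspensions in 0.5% w/v aqueous carboxymethyl cellulose (10, 50, 100 mg/kg); controls got equal volume of vehicle. Rats killed at 6 h, stomachs opened along greater curvature, washed, mucosa examined by stereomicroscope. Ulcer = lesion ≥0.5 mm; five patches = 1 mm. Ulcer index = summed lesion lengths divided by animal number; groups of 6.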

Rattus norvegicus [5] = assay: Gastrointestinal toxicity in albino rat assessed as ulcer index at 50 mg/kg, po after 6 hrs; type: organism-based; set-up: dose 50 mg/kg, route oral; conditions: in vivo; in short: as §2
Rattus norvegicus [6] = assay: Gastrointestinal toxicity in albino rat assessed as ulcer index at 100 mg/kg, po after 6 hrs; type: organism-based; set-up: dose 100 mg/kg, route oral; conditions: in vivo; in short: as §2
[7] = Toxicity in ip dosed albino mouse assessed as mortality after 24 hrs; type: organism-based; conditions: in vivo
In short: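 Adult male albino mice (25-30 g), groups of five, given graded doses intraperitoneally. Mortality per group recorded 24 h after injection. LD50 calculated by a graphical method.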

Row | Compound | inhibition in vivo at 5 mg/kg (Rattus norvegicus [1]) | inhibition in vivo at 5 mg/kg (Rattus norvegicus [2]) | inhibition in vivo at 5 mg/kg (Rattus norvegicus [3]) | UI (Rattus norvegicus [4]) | UI (Rattus norvegicus [5]) | UI (Rattus norvegicus [6]) | LD50 at 24 h [7]
1 | CCOC(=O)Cc1n[nH]c(NC(=O)c2ccc(OC)cc2)n1 | 30.2% | 38.2% | 56% | – | – | – | –
2 | CCOC(=O)Cc1n[nH]c(NC(=O)c2ccc(Cl)cc2)n1 | 31.1% | 39.1% | 58.5% | 0 | 0 | 0.75 | –
3 | CCOC(=O)Cc1nc(N)n(C(=O)c2ccc(Cl)cc2)n1 | 34.2% | 42.3% | 62.8% | 0 | 0.5 | 0.75 | 130 mg/kg
4 | CCOC(=O)Cc1nc(N)n(C(=O)c2ccc([N+](=O)[O-])cc2)n1 | 36.1% | 46.3% | 68.2% | – | – | – | 90 mg/kg
5 | CCOC(=O)Cc1n[nH]c(NC(=O)c2ccccc2)n1 | 26.8% | 36.2% | 55.3% | – | – | – | –
6 | COc1ccc2c(c1)c(CC(=O)O)c(C)n2C(=O)c1ccc(Cl)cc1 [INDOMETHACIN] | 31.5% | 40.1% | 60.8% | 2.5 | 1.9 | 2.1 | 50 mg/kg
7 | CCOC(=O)Cc1n[nH]c(NC(=O)c2ccc([N+](=O)[O-])cc2)n1 | 32.6% | 42.1% | 59.8% | – | – | – | –
8 | CCOC(=O)Cc1nc(N)n(C(=O)c2ccc(OC)cc2)n1 | 32.8% | 41.5% | 60% | – | – | – | –
9 | CCOC(=O)Cc1nc(N)n(C(=O)c2ccc(Br)cc2)n1 | 34.8% | 43% | 64.1% | – | – | – | 120 mg/kg
10 | CCOC(=O)Cc1nc(N)n(C(=O)c2ccccc2)n1 | 31.6% | 38.5% | 57.5% | – | – | – | –
11 | CCOC(=O)Cc1n[nH]c(N)n1 | 25% | 33.6% | 51.8% | – | – | – | –
12 | CCOC(=O)Cc1n[nH]c(NC(=O)c2ccc(Br)cc2)n1 | 31.3% | 40.4% | 58.8% | – | – | – | –
13 | Nc1nc(CC(=O)O)n[nH]1 | 22.3% | 29.5% | 48.1% | – | – | – | –
